Screening data from PubChem.
Compounds with a hit are over-represented: about 0.97% of the library has one in this group of screens.
Dynein transport: inhibitors of GR-EGFP nuclear translocation, primary screen, dynein cargo transport inhibitor project, imaging, high-content, 3617.4 mouse cells | test concentration mostly 20 µM; stimulated with dexamethasone, 1 µM; active compounds read low | AID 1381, 2008 | 220,000 compounds, 0.47% hits | z-score, hits read low;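 active = plate z-score of nuclear minus cytoplasmic receptor signal below a set negative limit, without overly bright fluorescence or cell loss, cut at about -3.5 in these data, passing the limit was not always enough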;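 note: z-score of nuclear minus cytoplasmic ring GR-EGFP intensity difference per well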
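medium = tetracycline-free induction medium containing charcoal-stripped FBS | also added = 1.0 µM final dexamethasone stimulus | schedule = 48 h induction, 1 h compound, 30 min dex at 37 °C | technique = fixed, Hoechst-stained cells imaged at 10x for EGFP | measure = GR-EGFP nuclear translocation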
L929 necroptosis: inhibitors of zVAD-triggered necroptosis, primary screen, L929 cells; L929 zVAD necroptosis rescue, ATP luminescence, 24 h; with zVAD 60 µM; viability rescue, % at 10 µM; 220,000 compounds, 0.38% hits; AID 1377, 2008;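 active = activation, scaled between plate controls, above about 75%, limit read from the data; inactive = activation under that limit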;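 note: 0% = zVAD with DMSO and 100% = DMSO alone without zVAD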
B2AR ag: beta2AR agonists driving receptor internalization, primary screen, cell-based, FAP fluorogen, flow cytometry; AID 504454, 2011; response, % (concentration not given with the values); Beta-2 adrenergic receptor (Homo sapiens), P07550; Am2.2-beta2AR cells; 340,000 compounds, 0.43% hits;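 active = response above a set limit, near 3 SD of response in nonfluorescent compounds, cut at about 42% in these data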
MDM2 E3 inh: MDM2-luciferase reporter signal enhancers, primary screen, MDM2 E3 ligase inhibitor project, cell-based, luminescence, 1536-well; E3 ubiquitin-protein ligase Mdm2 (Homo sapiens), Q00987; cell-based MDM2 ubiquitination luciferase reporter, 2 h; 0 = plate control, 100 = twice control, blank-subtracted; signal enhancement, % at 5 µM; 210,000 compounds, 0.11% hits;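 active = signal enhancement of 30% or more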;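 note: luminescence tracks abundance of the self-degrading MDM2-luciferase fusion protein; higher signal means inhibition of MDM2 E3 ligase activity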
Target sequence (Q00987 whole entry, looked up, the tested form may be a part): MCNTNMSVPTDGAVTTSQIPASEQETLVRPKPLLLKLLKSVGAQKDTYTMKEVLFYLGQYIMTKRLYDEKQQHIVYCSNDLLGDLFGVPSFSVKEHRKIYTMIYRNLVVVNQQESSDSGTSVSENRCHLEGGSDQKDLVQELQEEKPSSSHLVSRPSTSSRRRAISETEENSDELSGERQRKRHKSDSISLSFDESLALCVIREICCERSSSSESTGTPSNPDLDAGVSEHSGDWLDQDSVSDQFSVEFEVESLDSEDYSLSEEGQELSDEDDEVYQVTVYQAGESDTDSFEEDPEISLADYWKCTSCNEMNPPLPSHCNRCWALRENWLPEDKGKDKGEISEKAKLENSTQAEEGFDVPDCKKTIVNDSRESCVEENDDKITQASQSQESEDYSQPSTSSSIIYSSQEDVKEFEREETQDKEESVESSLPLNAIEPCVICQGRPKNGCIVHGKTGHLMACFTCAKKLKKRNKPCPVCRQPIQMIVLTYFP
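Test system: mammalian cells stably expressing self-ubiquitinating, self-degrading MDM2 E3–luciferase fusion; Amount: 2000 cells in each well; Medium: DMEM; Schedule: 4 h settle plus 2 h compound, 37 °C; Technique: SteadyLite luciferase luminescence after 15 min room-temperature reagent incubation; Benchmarks: plate control and blank wells.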
TNF necrop inh: inhibitors of TNF-alpha triggered necroptosis, primary screen, cell-based, Jurkat FADD-/-, single concentration | Jurkat FADD-/- TNF necroptosis rescue, ATP luminescence, 24 h; 0 = TNF only, 100 = no-TNF cells | 220,000 compounds, 0.068% hits | activation (protection from cell death), % at 10 µM | AID 463075, 2010;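 active = activation, meaning protection from cell death, of at least 50% relative to plate controls; inactive = activation below 50%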;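 note: necroptosis triggered by 40 ng/mL TNF-alpha added together with compound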
Active calls of the source: *; · = no result given.

SMILES | Dynein transport | L929 necroptosis | B2AR ag | MDM2 E3 inh | TNF necrop inh
O=C(N=Nc1c(O)[nH]c2ccc(Cl)cc12)c1cc(-c2cccs2)nc2ccccc12 | 0.54 | 0 | 47* | -11 | 1
COc1ccc(NC(=O)C(OC)c2ccccc2)cc1Cl (stereo unspecified) | -0.051 | 3 | 8 | -4 | 50*
O=C(/C=C/NNC(=O)c1ccccc1)c1ccc(Br)cc1 | -3 | 1 | 12 | 15 | 6
Cc1nc2ccccn2c1C(=O)N=Nc1c(O)n(CCC(C)C)c2ccccc12 | -0.13 | 0 | 45* | -13 | -7
O=C(Cn1ncc(Cl)c(Cl)c1=O)N1CCc2ccccc21 | -3.5 | 69 | 54* | -39 | -15
C=CC#CC[N+]1(CC#Cc2ccccc2)CCOCC1 | -0.27 | 0 | 72* | -2 | 0
Cc1ccc(-c2n[nH]c(=S)c3ccccc23)cc1 | -0.073 | 1 | 3 | -8 | -1
COc1ccc(OC)c(/C=N/NC(=O)c2nnn(-c3nonc3N)c2-c2cccs2)c1 | · | · | 8 | · | ·
COc1cc2c(OC(C)=O)c3c(c(-c4ccc5c(c4)OCO5)c2cc1OC)C(=O)OC3 | -0.9 | -2 | 59* | 4 | -7
O=C(OCC(=O)N1CCN(C(=O)c2ccco2)CC1)c1cn(-c2ccccc2)nc1-c1ccccc1 | -0.88 | 79* | -10 | -19 | -11
COc1ccc(-c2nc3cc(NC(=O)Cc4ccc(OC)c(OC)c4)ccc3o2)cc1 | -0.33 | 89* | 10 | -24 | 0
COCCn1c(=NC(=O)c2ccc(S(=O)(=O)N3CCCc4ccccc43)cc2)sc2cc(S(C)(=O)=O)ccc21 | -1 | 0 | 19 | 42* | 1
O=C1CCCc2c1[nH]c1ccccc21 | -0.25 | 0 | 1 | 18 | 0
CC(C)Cn1c(CN2CCN(c3ccccc3F)CC2)nc2c1c(=O)[nH]c(=O)n2C | -0.59 | 1 | 1 | -10 | 0
CCOC(=O)N1CCC(Nc2cccc(SC)c2)CC1 | -0.18 | 0 | 3 | -24 | 0
CCOC(=O)c1cc(C(=O)c2cc(Cl)ccc2O)coc1=N | -1.2 | 0 | 1 | -15 | -1
COc1cccc(/C=C2\SC(=S)NC2=O)c1OS(=O)(=O)c1ccc(NC(C)=O)cc1 | -1.2 | 1 | 77* | -16 | 1
O=[N+]([O-])c1cccnc1Sc1n[nH]c(-c2ccc(Cl)cc2)n1 | 0.85 | 2 | -1 | -9 | 9
COc1cc(/C=N/Nc2ccccn2)ccc1OCC(C)C | 2.8 | 27 | 4 | -20 | 5
O=C(Nc1ccc(S(=O)(=O)N2CCOCC2)cc1)c1nn(-c2ccc(F)cc2)ccc1=O | · | · | 3 | · | ·
COC(C(=O)Nc1ccc(S(=O)(=O)N2CCCCC2)cc1)c1ccccc1 (stereo unspecified) | -0.46 | 0 | 26 | 14 | 60*
COc1cccc(-c2[nH]nc3c2C(c2ccsc2)C(C#N)=C(N)O3)c1 (stereo unspecified) | -0.31 | 0 | 0 | 31* | -6
CC(C)c1ccc(S(=O)(=O)/N=C2/C=C(Sc3ncn[nH]3)C(=O)c3ccccc32)cc1 | -5.3* | 2 | 22 | 10 | -9
O=C(NCc1cccnc1)c1ccc(-c2ccc(Cl)cc2)o1 | -0.42 | 7 | 4 | 2 | 1
O=C(CN1C(=O)c2ccccc2S1(=O)=O)N1CCCCC1 | · | · | -3 | · | ·
SMILES | Dynein transport | L929 necroptosis | B2AR ag | MDM2 E3 inh | TNF necrop inh
O=C(NNc1c2ccccc2nc2ccccc12)C12CC3CC(CC(C3)C1)C2 | 0.7 | 0 | 45* | -1 | -1
CC(=O)C1=C(C)NC(=O)CC1c1ccccc1Cl (stereo unspecified) | 0.34 | 0 | 4 | -6 | 0
Cc1ccc(-c2csc3ncnc(N4CCN(C(=O)c5ccco5)CC4)c23)cc1 | · | · | 2 | · | ·
COc1cccc(C(=O)/C=C/c2ccc(N3CCCCC3)c([N+](=O)[O-])c2)c1 | -0.56 | 0 | 2 | 2 | 0
NC(=O)C1CCN(C2=C(Cl)C(=O)c3ccccc3C2=O)CC1 | -2.9 | -1 | 46* | -43 | -25
COc1ccccc1N1C(=O)c2ccc(C(=O)Nc3cccc(C(C)=O)c3)cc2C1=O | · | · | 1 | · | ·
COc1ccc(CCNc2nc(-c3cccnc3)nc3ccccc23)cc1OC | · | · | 21 | · | ·
O=C1C2C3C=CC(CO)(O3)C2C(=O)N1c1ccccc1-c1ccccc1 (stereo unspecified) | -5.7* | 1 | 55* | -10 | 1
O=C(N/N=C/c1cccc([N+](=O)[O-])c1)c1cc[n+](CCO)cc1 | · | · | 46* | · | ·
Cc1ccc(S(=O)(=O)N(C)C[C@@H]2Oc3c(NS(C)(=O)=O)cccc3C(=O)N([C@H](C)CO)C[C@@H]2C)cc1 | · | · | -3 | · | ·
CCOC(=O)c1ccc(N2C(=O)CC(Sc3nnc(C)s3)C2=O)cc1 (stereo unspecified) | -3.5* | 1 | -5 | -12 | -11
COc1cccc(-n2c(Cc3cc(=O)[nH]c(=O)[nH]3)nnc2SCC(=O)NC2CCCC2)c1 | -0.89 | 0 | -1 | -31 | 0
CC(C)[C@H](NC(=O)c1ccccc1F)C(=O)NNC(=O)c1cccs1 | · | · | 11 | · | ·
O=S(=O)(c1cnc(Cl)c(Cl)c1)N1CCc2ccccc21 | -4.3* | 0 | 4 | -15 | -6
CCN(CC)c1ccc(/C=C2/C(=O)c3ccc(C(=O)O)cc3C2=O)cc1 | 0.56 | 0 | -68 | 63* | 1
Cc1ccc(S(=O)(=O)N2CCOCC2)cc1NC(=O)C1=NN(c2ccccc2)C(=O)CC1 | · | · | 3 | · | ·
O=C(O)c1cn(-c2ccc(F)c(F)c2)c2c(F)c(F)c(F)c(F)c2c1=O | -6.4* | -1 | 5 | -2 | -7
CC(Nc1nc(-c2ccc3c(c2)NC(=O)CO3)cs1)c1ccccc1 (stereo unspecified) | -0.91 | 61 | 4 | -5 | 83*
Cc1ccc(/C=C2\C(=O)Nc3ccccc32)o1 | 0.29 | 78* | 2 | -14 | 0
CN(CCO)c1cc(Sc2nc3ccccc3s2)c2nonc2c1[N+](=O)[O-] | -1.5 | 0 | 99* | 6 | -2
Cc1ccc(OCC(=O)NNC(=O)C2CCN(c3nccc(C)n3)CC2)cc1 | 1.3 | 0 | 105* | 6 | -3
Cc1ccc(Sc2ccc(/C=N/O)cc2[N+](=O)[O-])cc1 | -0.26 | 0 | 58* | -1 | -1
C1=C(CCNc2nnnn2-c2ccccc2)CCCC1 | 0.69 | 0 | -2 | -3 | -1
O=C(COC(=O)CCc1nc2ccccc2c(=O)[nH]1)NC(c1ccccc1)c1ccccc1 | 0.005 | 1 | 5 | · | 1
